# ChEMBL document CHEMBL4020727, “Synthesis and biological evaluation of largazole zinc-binding group analogs” (Bioorg Med Chem, 2017)
# Legend:
# Homo sapiens = species: Homo sapiens; experiment: Inhibition of class 1 HDAC in human MDA-MB-231 cells assessed as hyperacetylation of histone H3 (Lys9/14) measured at 8 hrs post treatment by immunoblot analysis; type: cell-based
# Procedure, shortened: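 Cells in DMEM/10% FBS; 4 × 10^5 cells seeded in 60-mm dishes overnight, then treated for 8 h with 0–10 μM (final) compound or vehicle (1% EtOH). Whole-cell lysates loaded at equal protein (BCA), run on SDS-PAGE, blotted to PVDF and probed with anti-acetyl histone H3 (Lys9/14); β-actin also probed. Chemiluminescent detection.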
# [1] = target: T1, Protein deacetylase HDAC6 (Homo sapiens, UniProt Q9UBN7); experiment: Inhibition of full length N-terminal GST-tagged human HDAC6 expressed in baculovirus infected Sf9 insect cells using HDAC substrate 3 after 30 mins by fluorescence assay
# T1 sequence (Q9UBN7 whole entry): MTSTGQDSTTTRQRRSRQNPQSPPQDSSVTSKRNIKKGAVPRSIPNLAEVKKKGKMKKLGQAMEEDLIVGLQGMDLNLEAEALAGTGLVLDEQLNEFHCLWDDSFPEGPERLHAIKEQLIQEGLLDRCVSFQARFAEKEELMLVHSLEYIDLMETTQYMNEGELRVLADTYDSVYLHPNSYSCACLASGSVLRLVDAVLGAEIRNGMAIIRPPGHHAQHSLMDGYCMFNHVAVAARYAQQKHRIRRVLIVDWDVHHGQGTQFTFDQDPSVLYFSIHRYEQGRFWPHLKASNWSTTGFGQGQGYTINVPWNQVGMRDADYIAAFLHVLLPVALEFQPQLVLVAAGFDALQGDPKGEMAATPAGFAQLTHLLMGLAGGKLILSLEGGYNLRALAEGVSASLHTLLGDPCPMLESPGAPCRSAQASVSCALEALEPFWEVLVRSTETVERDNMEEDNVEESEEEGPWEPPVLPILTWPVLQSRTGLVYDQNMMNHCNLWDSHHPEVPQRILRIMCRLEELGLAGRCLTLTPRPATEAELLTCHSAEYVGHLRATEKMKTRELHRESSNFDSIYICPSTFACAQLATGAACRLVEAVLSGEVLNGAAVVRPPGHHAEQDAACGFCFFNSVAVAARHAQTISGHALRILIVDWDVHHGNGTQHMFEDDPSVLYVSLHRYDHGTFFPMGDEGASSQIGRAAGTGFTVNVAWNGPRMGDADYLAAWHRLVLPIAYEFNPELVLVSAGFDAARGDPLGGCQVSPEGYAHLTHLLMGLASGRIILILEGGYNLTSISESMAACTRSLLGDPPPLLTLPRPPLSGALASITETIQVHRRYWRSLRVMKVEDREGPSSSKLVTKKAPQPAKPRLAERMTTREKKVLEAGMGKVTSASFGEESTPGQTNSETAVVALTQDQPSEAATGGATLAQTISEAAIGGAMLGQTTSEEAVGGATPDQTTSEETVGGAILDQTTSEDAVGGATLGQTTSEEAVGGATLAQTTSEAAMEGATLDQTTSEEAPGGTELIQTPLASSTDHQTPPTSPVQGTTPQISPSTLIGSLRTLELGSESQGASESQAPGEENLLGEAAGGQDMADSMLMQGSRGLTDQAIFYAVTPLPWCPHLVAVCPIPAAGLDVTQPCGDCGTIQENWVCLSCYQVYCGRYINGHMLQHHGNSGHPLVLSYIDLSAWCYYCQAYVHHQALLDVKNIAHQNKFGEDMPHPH
# Procedure, shortened: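 Run by a contract lab. Compound incubated with HDAC enzyme, HDAC substrate, BSA and HDAC buffer, in duplicate, at 37 °C for 30 min. Quenched with HDAC developer, then 15 min at room temperature. Percent activity = (F−Fb)/(Ft−Fb), using blank and solvent-control wells. IC50 from curve fitting.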
SMILES,inhibition (Homo sapiens),IC50 [1] [nM]
CC(C)[C@@H]1NC(=O)[C@]2(C)CSC(=N2)c2csc(n2)CNC(=O)C[C@@H](/C=C/CCC(=O)NO)OC1=O,Dose-dependent effect,600
CC(C)[C@@H]1NC(=O)[C@]2(C)CSC(=N2)c2csc(n2)CNC(=O)C[C@@H](/C=C/CCSCCS)OC1=O,Dose-dependent effect,2800
